What is called IC50 is the concentration that gives 50% inhibition.

Series [1] concerns Trypanosoma cruzi. Nature of the series: Induction of ultrastructural modifications in Trypanosoma cruzi Maracay at IC25 level incubated for 96 hrs by transmission electron microscopy. Type of series: functional, organism-based. An outline of the steps: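 Maracay epimastigotes at 5 × 10^5 cells/mL exposed at IC25 for 96 h. Pellets washed in PBS, fixed in 2% paraformaldehyde/glutaraldehyde in 0.05 M cacodylate (pH 7.4) for 4 h at 4 °C, then examined by TEM.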

Series [2] concerns Trypanosoma cruzi. Nature of the series: Antitrypanosomal activity against Trypanosoma cruzi IRHOD/VO/2008/SN3 metacyclic forms infected in BALB/c mouse model of chronic Chagas disease subjected to 3 cycles of immunosuppression with 50 mg/kg cyclophosphamide monohydrate for 3 consecutive weeks assessed as parasitemia reactivation level at 15 mg/kg/day, ip administered for 5 consecutive days starting on day 7 post infection until day 12 post infection and measured on day 150 post infection. Type of series: functional. In a few lines: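 Female BALB/c mice (6–8 wk, 25–30 g), six per group, were infected ip with 5 × 10^5 metacyclic trypomastigotes from infected mouse blood and dosed ip daily on days 7–12 pi. From day 120 pi a subgroup got three 4-day cycles of cyclophosphamide 50 mg/kg, 3 days apart. Parasites were counted by Neubauer chamber the day after cycle three in 5 μL mandibular-vein blood (1:100 PBS). Reactivation was scored against the matching non-immunosuppressed group; three experiments.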

The test system of series [3] is Trypanosoma cruzi. Nature of the series: Antitrypanosomal activity against Trypanosoma cruzi IRHOD/VO/2008/SN3 metacyclic forms infected in BALB/c mouse model of acute Chagas disease assessed as reduction parasitemia at 5 mg/kg/day, ip administered for 5 consecutive days starting on day 7 post infection until day 12 post infection and measured on day 25 post infection. Type of series: functional, organism-based. In a few lines:
(§1)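 Groups of six female BALB/c mice (6–8 weeks, 25–30 g) inoculated ip with 5 × 10^5 metacyclic trypomastigotes. Dosed ip at 5 or 15 mg/kg/day on days 7–12 pi; untreated infected controls. Mandibular-vein blood (5 μL in 495 μL PBS) counted every 3 days for 40 days in a Neubauer chamber, as parasites/mL.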

For series [4], the system named is Trypanosoma cruzi. Nature of the series: Antitrypanosomal activity against Trypanosoma cruzi IRHOD/VO/2008/SN3 metacyclic forms infected in BALB/c mouse model of acute Chagas disease assessed as reduction in parasitemia level at 15 mg/kg/day, ip administered for 5 consecutive days starting on day 7 post infection until day 12 post infection and measured on day 15 post infection relative to untreated control. Type of series: functional. Also on record: scale not given: the % may be the effect or the level left. Particulars: route intraperitoneal. An outline of the steps: as §1

Series [5] concerns Trypanosoma cruzi. Nature of the series: Antitrypanosomal activity against Trypanosoma cruzi IRHOD/VO/2008/SN3 metacyclic forms infected in BALB/c mouse model of acute Chagas disease assessed as reduction parasitemia at 5 mg/kg/day, ip administered for 5 consecutive days starting on day 7 post infection until day 12 post infection and measured on day 15 to 20 post infection. It is filed as functional. In a few lines:
as §1

A short description of series [6]: Selectivity index, ratio of IC50 for SOD1 in human erythrocytes to IC50 for Trypanosoma cruzi IRHOD/VO/2008/SN3 epimastigotes Iron superoxide dismutase. Type of series: cell-based.
Series [7] in a line: Inhibition of Trypanosoma cruzi IRHOD/VO/2008/SN3 epimastigotes Iron superoxide dismutase by spectrophotometry. In a few lines:
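Enzyme from sonicated parasites in STE buffer, pH 7.8, or human erythrocyte CuZn-SOD. Activity measured as NBT reduction by superoxide (Beyer–Fridovich): methionine, NBT, Triton X-100 and riboflavin, with A560 read before and after 10 min of light. Compounds tested at 1–100 μM. Mean of five; IC50 by linear regression from Kc.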

Series [8] relates to Trypanosoma cruzi. Nature of the series: Antitrypanosomal activity against Trypanosoma cruzi IRHOD/VO/2008/SN3 metacyclic forms infected in african green monkey Vero cells assessed as inhibition of trypomastigotes level at IC25 level 0.5 to 10 days. Type of series: functional. An outline of the steps:
(§2)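 Vero cells in RPMI infected with metacyclic forms at 10:1. Compounds added at IC25 immediately after infection for 12 h at 37 °C, 5% CO2, then washed off. Cultures grown 10 days with fresh medium every 48 h. Giemsa slides scored for % infected cells and amastigotes per cell (>100 cells); trypomastigotes in medium counted. Mean of four.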

Series [9] deals with Trypanosoma cruzi. Nature of the series: Antitrypanosomal activity against Trypanosoma cruzi IRHOD/VO/2008/SN3 metacyclic forms infected in african green monkey Vero cells assessed as inhibition of intracellular amastigotes replication at IC25 level 0.5 to 10 days. It is filed as functional. In a few lines:
as §2

Series [10] is described as follows: Selectivity index, ratio of IC50 for african green monkey Vero cells to IC50 for Trypanosoma cruzi IRHOD/VO/2008/SN3 intracellular amastigotes. It is filed as toxicity, cell-based. The settings on record: read-out: Ratio IC50.
Series [11] can be described thus: Selectivity index, ratio of IC50 for african green monkey Vero cells to IC50 for Trypanosoma cruzi IRHOD/VO/2008/SN3 epimastigotes. It is filed as toxicity, cell-based. Particulars: Vero cells versus Trypanosoma cruzi epimastigotes, read-out: Ratio IC50.
A short description of series [12]: Toxicity against african green monkey Vero cells. It is filed as cell-based, Chlorocebus sabaeus.
Series [13] concerns Trypanosoma cruzi. Nature of the series: Antitrypanosomal activity against Trypanosoma cruzi IRHOD/VO/2008/SN3 […] amastigotes infected in african green monkey Vero cells incubated for 72 hrs. It is filed as functional, organism-based. Particulars: IRHOD/VO/2008/SN3, Vero.
Series [14] has as its system Trypanosoma cruzi. Nature of the series: Effect on glucose metabolism in Trypanosoma cruzi IRHOD/VO/2008/SN3 epimastigotes assessed as excreted acetate level at IC25 level incubated for 96 hrs at 28 degC by [1H]NMR spectroscopy.
Series [15] deals with Trypanosoma cruzi. Nature of the series: Effect on glucose metabolism in Trypanosoma cruzi IRHOD/VO/2008/SN3 epimastigotes assessed as excreted ethanol level at IC25 level incubated for 96 hrs at 28 degC by [1H]NMR spectroscopy.
For series [16], the system named is Trypanosoma cruzi. Nature of the series: Effect on glucose metabolism in Trypanosoma cruzi IRHOD/VO/2008/SN3 epimastigotes assessed as excreted L-alanine level at IC25 level incubated for 96 hrs at 28 degC by [1H]NMR spectroscopy.

The source made the active and inactive calls. The calls are words filed in the database; no cut-off is given here.

`Clc1nnc(NCCCn2ccnc2)c2ccccc12`: the result in the series with Trypanosoma cruzi [1], in the series on Trypanosoma cruzi [3] and in the series on Trypanosoma cruzi [5] was Active. The Activity in the series on Trypanosoma cruzi [2] is reported as 8%; with Trypanosoma cruzi [4], 64%; in the series with Trypanosoma cruzi [14] it was -54%; in the series on Trypanosoma cruzi [15], -16%; in the series with Trypanosoma cruzi [16], -27%. In addition, in series [6], the Ratio IC50 worked out at 5.8. Besides, the results for the IC50 (in [7]; in series [12]; in the series with Trypanosoma cruzi [13]) were 14.4 µM, 437 µM and 10.6 µM, respectively. For the same molecule, the “inhibition (INH)” value in the series on Trypanosoma cruzi [8] came to 73.9%; with Trypanosoma cruzi [9], 55.8%. Also, the selectivity ratio in series [10] was determined as 49.1; in series [11] it was 49.6.
`Clc1nnc(NCCc2c[nH]cn2)c2ccccc12`: the result in the series on Trypanosoma cruzi [1], in the series on Trypanosoma cruzi [3] and in the series on Trypanosoma cruzi [5] was Active. Moreover, the Activity is 4% with Trypanosoma cruzi [2]; 59% in the series with Trypanosoma cruzi [4]; -21% with Trypanosoma cruzi [14]; -12% in the series with Trypanosoma cruzi [15]; -13% with Trypanosoma cruzi [16]. For the same molecule, the Ratio IC50 in [6] was 5.5. Moreover, the IC50 amounted to 12.9 µM in series [7], 427 µM in [12] and 10.1 µM in the series on Trypanosoma cruzi [13]. Moreover, the “inhibition (INH)” value worked out at 85.1% with Trypanosoma cruzi [8] and 62.9% in the series on Trypanosoma cruzi [9]. Further, the selectivity ratio in series [10] was found to be 45.5; in series [11], 49.1.

The record behind these values is ChEMBL document CHEMBL2176896, “Phthalazine derivatives containing imidazole rings behave as Fe-SOD inhibitors and show remarkable anti-T. cruzi activity in immunodeficient-mouse mode of infection” (J Med Chem, 2012).
